Converted amounts (≈) assume the structure as drawn.

Holding throughout (type): functional
For assay [1], the system named is Cryptococcus neoformans. The experiment in a line: Antifungal activity against Cryptococcus neoformans ATCC BLS108 after 72 hrs by micro-broth dilution method. The settings on record: ATCC BLS108, 72 h. In outline:
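Quality-control ATCC strain included in each assay. Microbroth dilution per NCCLS M27-A2. DMSO-dissolved compounds were serially diluted in growth medium, inoculated and held at 35 °C, with MIC read at 72 h. MIC80 is the first well showing about 80% growth reduction versus the drug-free well. Tests were done in triplicate and the mean reported.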

The test system of assay [2] is Aspergillus fumigatus. The experiment in a line: Antifungal activity against Aspergillus fumigatus clinical isolate by micro-broth dilution method. In outline: (§1)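 Clinical isolate. MIC by broth microdilution following the NCCLS M27-A2 reference method for yeasts. Compounds were dissolved in DMSO, serially diluted in growth medium, inoculated and incubated at 35 °C. MIC80 is the first well with about 80% less growth than the drug-free well. Each test was run three times and the mean of replicates reported.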

Assay [3] deals with Candida albicans. The experiment in a line: Ratio of voriconazole MIC80 to compound MIC80 for Candida albicans ATCC Y0109.
Assay [4] relates to Candida albicans. The assay can be described thus: Antifungal activity against Candida albicans ATCC Y0109 after 24 hrs by micro-broth dilution method. The settings on record: ATCC Y0109, 24 h. Summed up: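 ATCC quality-control strain, tested in every assay. NCCLS M27-A2 broth microdilution. Compounds were dissolved in DMSO, serially diluted in growth medium, inoculated and incubated at 35 °C, with growth read at 24 h. MIC80 is the first well with about 80% growth reduction relative to the drug-free control. Each test was run three times and the mean of replicates taken.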

In assay [5] the test system is Nannizzia gypsea. The assay can be described thus: Antifungal activity against Microsporum gypseum clinical isolate by micro-broth dilution method. Summed up:
as §1

The subject of assay [6] is Candida tropicalis. The assay can be described thus: Antifungal activity against Candida tropicalis clinical isolate by micro-broth dilution method. In outline: as §1
Assay [7] deals with Trichophyton rubrum. The assay can be described thus: Antifungal activity against Trichophyton rubrum clinical isolate by micro-broth dilution method. Summed up: as §1
The nature of assay [8]: Antifungal activity against Fonsecaea compacta clinical isolate by micro-broth dilution method. Summed up: as §1
Assay [9] concerns Candida parapsilosis. The assay can be described thus: Antifungal activity against Candida parapsilosis clinical isolate by micro-broth dilution method. The following applies: Lodderomyces parapsilosis. In outline:
as §1

As to `O=C(/C=C/c1ccccc1)Nc1ccc(N2CCN(CC(O)(Cn3cncn3)c3ccc(F)cc3F)CC2)c(C(F)(F)F)c1` (centres undefined), the MIC80 was 0.25 µg/mL (≈ 0.408 µM) in assay [1], 4 µg/mL (≈ 6.53 µM) in [2] and 0.00097 µg/mL (≈ 0.00158 µM) in [4]. In [3], the Ratio was determined as 16.
For `CC(=O)Nc1ccc(N2CCN(CC(O)(Cn3cncn3)c3ccc(F)cc3F)CC2)c(C(F)(F)F)c1` (centres undefined), the MIC80 in assay [1] was 0.25 µg/mL (≈ 0.477 µM); in [5], 1 µg/mL (≈ 1.91 µM); in assay [6] it was 0.25 µg/mL (≈ 0.477 µM); in [2] it was > 64 µg/mL; in [7], 1 µg/mL (≈ 1.91 µM); in assay [4], 0.0625 µg/mL (≈ 0.119 µM). The MIC80 in [8] is 1 µg/mL (≈ 1.91 µM); in assay [9], 0.25 µg/mL (≈ 0.477 µM).
Take `O=C(Nc1ccc(N2CCN(CC(O)(Cn3cncn3)c3ccc(F)cc3F)CC2)c(C(F)(F)F)c1)c1ccc(Cl)cc1` (centres undefined): the MIC80 in [1] was > 64 µg/mL; in assay [5] it was 0.25 µg/mL (≈ 0.403 µM); in assay [6], 1 µg/mL (≈ 1.61 µM); in assay [2], 4 µg/mL (≈ 6.44 µM); in assay [7] it was 4 µg/mL (≈ 6.44 µM); in [4], 4 µg/mL (≈ 6.44 µM). Moreover, the MIC80 in assay [8] is 4 µg/mL (≈ 6.44 µM); in [9], 0.25 µg/mL (≈ 0.403 µM).
For the compound `Cc1ccc(C(=O)Nc2ccc(N3CCN(CC(O)(Cn4cncn4)c4ccc(F)cc4F)CC3)c(C(F)(F)F)c2)cc1` (centres undefined), the MIC80 in [1] came to 1 µg/mL (≈ 1.67 µM); in assay [5], 1 µg/mL (≈ 1.67 µM); in assay [6], 1 µg/mL (≈ 1.67 µM); in [2], 64 µg/mL (≈ 107 µM); in [7], 4 µg/mL (≈ 6.66 µM); in assay [4], 1 µg/mL (≈ 1.67 µM). For the same compound, the MIC80 came to 16 µg/mL (≈ 26.6 µM) in assay [8] and 0.25 µg/mL (≈ 0.416 µM) in assay [9].
Regarding `CCC(C)n1ncn(-c2ccc(N3CCN(c4ccc(OCC5COC(Cn6cncn6)(c6ccc(Cl)cc6Cl)O5)cc4)CC3)cc2)c1=O` (centres undefined) [ITRACONAZOLE], the MIC80 in assay [1] came to 1 µg/mL (≈ 1.42 µM); in assay [5] it was 0.0156 µg/mL (≈ 0.0221 µM); in assay [6], 0.25 µg/mL (≈ 0.354 µM); in assay [2] it was 1 µg/mL (≈ 1.42 µM); in assay [7], 0.0156 µg/mL (≈ 0.0221 µM); in [4] it was 1 µg/mL (≈ 1.42 µM). The MIC80 in assay [8] and in assay [9] was 0.25 µg/mL (≈ 0.354 µM) each time.
On to `CC(C)(C)C(=O)Nc1ccc(N2CCN(CC(O)(Cn3cncn3)c3ccc(F)cc3F)CC2)c(C(F)(F)F)c1` (centres undefined), for which the MIC80 is 1 µg/mL (≈ 1.76 µM) in [1]; 0.25 µg/mL (≈ 0.441 µM) in [5]; 1 µg/mL (≈ 1.76 µM) in [6]; > 64 µg/mL in [2]; 4 µg/mL (≈ 7.06 µM) in assay [7]; 0.25 µg/mL (≈ 0.441 µM) in [4]. Moreover, the figures for the MIC80 in [8] and in [9] were 4 µg/mL (≈ 7.06 µM) and 1 µg/mL (≈ 1.76 µM), respectively.
Turning to `CC(C)(C)c1ccc(C(=O)Nc2ccc(N3CCN(CC(O)(Cn4cncn4)c4ccc(F)cc4F)CC3)c(C(F)(F)F)c2)cc1` (centres undefined), the MIC80 is 0.25 µg/mL (≈ 0.389 µM) in [1]; 4 µg/mL (≈ 6.22 µM) in assay [5]; 1 µg/mL (≈ 1.56 µM) in assay [6]; > 64 µg/mL in assay [2]; 4 µg/mL (≈ 6.22 µM) in assay [7]; 4 µg/mL (≈ 6.22 µM) in [4]. The MIC80 in assay [8] worked out at 4 µg/mL (≈ 6.22 µM); in assay [9] it was 0.25 µg/mL (≈ 0.389 µM).
For `CCCCCC(=O)Nc1ccc(N2CCN(CC(O)(Cn3cncn3)c3ccc(F)cc3F)CC2)c(C(F)(F)F)c1` (centres undefined), the MIC80 in [1] amounted to 1 µg/mL (≈ 1.72 µM); in [5] it was 4 µg/mL (≈ 6.89 µM); in assay [6], 4 µg/mL (≈ 6.89 µM); in assay [2], 64 µg/mL (≈ 110 µM); in assay [7] it was 4 µg/mL (≈ 6.89 µM); in assay [4], 1 µg/mL (≈ 1.72 µM). Further, the MIC80 in assay [8] amounted to 16 µg/mL (≈ 27.6 µM); in [9] it was 1 µg/mL (≈ 1.72 µM).
On to `CCC(=O)Nc1ccc(N2CCN(CC(O)(Cn3cncn3)c3ccc(F)cc3F)CC2)c(C(F)(F)F)c1` (centres undefined), for which the MIC80 in [1] came out at 1 µg/mL (≈ 1.86 µM); in assay [5], 1 µg/mL (≈ 1.86 µM); in [6], 0.25 µg/mL (≈ 0.464 µM); in assay [2], 16 µg/mL (≈ 29.7 µM); in assay [7] it was 1 µg/mL (≈ 1.86 µM); in assay [4], 0.25 µg/mL (≈ 0.464 µM). Moreover, the MIC80 came to 4 µg/mL (≈ 7.43 µM) in assay [8] and 1 µg/mL (≈ 1.86 µM) in [9].
Turning to `O=C(Nc1ccc(N2CCN(CC(O)(Cn3cncn3)c3ccc(F)cc3F)CC2)c(C(F)(F)F)c1)c1ccc(OC(F)(F)F)cc1` (centres undefined), the MIC80 in assay [1] is 16 µg/mL (≈ 23.9 µM); in assay [5], 4 µg/mL (≈ 5.97 µM); in assay [6], 4 µg/mL (≈ 5.97 µM); in [2], 64 µg/mL (≈ 95.4 µM); in [7] it was 16 µg/mL (≈ 23.9 µM); in [4], 16 µg/mL (≈ 23.9 µM). Further, the figures for the MIC80 in assay [8] and in [9] were 16 µg/mL (≈ 23.9 µM) and 4 µg/mL (≈ 5.97 µM), respectively.
With `CCCCCCCC(=O)Nc1ccc(N2CCN(CC(O)(Cn3cncn3)c3ccc(F)cc3F)CC2)c(C(F)(F)F)c1` (centres undefined), the MIC80 in assay [1] was 16 µg/mL (≈ 26.3 µM); in [5], 0.25 µg/mL (≈ 0.411 µM); in assay [6] it was 16 µg/mL (≈ 26.3 µM); in assay [2], > 64 µg/mL; in assay [7] it was 4 µg/mL (≈ 6.57 µM); in assay [4], 0.25 µg/mL (≈ 0.411 µM). Moreover, the MIC80 in assay [8] and in [9] was 4 µg/mL (≈ 6.57 µM) in each case.

The record behind these values is ChEMBL document CHEMBL1795297, “Design, synthesis and molecular docking studies of novel triazole as antifungal agent” (2011).
